A selection: hits, their analogues and other compounds. The true share with any hit is near 3.5%.
sEH inh: soluble epoxide hydrolase (human) inhibition | actives 0.34% (n = 91,000) | inhibition, % at 2 µM | recombinant human sEH enzymatic activity assay | P34913; in the data active = inhibition above about 80%
ERb SRC1 inh: blocks coactivator binding to human estrogen receptor beta; Q92731; TR-FRET ER-beta LBD / SRC1-Cy5 peptide binding; receptor agonist-loaded with 1 µM estradiol; inhibition, % at 25.6 µM; actives 1.3% (n = 86,000); AID 633;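 active = compounds whose percent inhibition of the receptor-coactivator binding signal exceeds about 50% in the single-dose screen, limit read from the data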;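 note: 0% = receptor plus peptide wells without compound and 100% = peptide-only wells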
Rev-RRE block: HIV Rev-RRE protein-RNA interaction inhibition | Rev peptide-RRE RNA binding, FRET | P05866 | actives 0.79% (n = 97,000) | inhibition, % at 8 µM;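 active = inhibition above the screen-wide mean plus 3 SD, cut at about 35% in these data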;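 note: 0% = median DMSO wells and 100% = median Neomycin B control wells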
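Assay system: labelled RRE RNA duplex and labelled Rev peptide / Medium: HEPES pH 7.5 salt buffer with EDTA / Reagent: labelled Rev peptide / Schedule: 5 + 15 min at 25 °C / Signal: FRET, excitation 480 nm, emission 540 nm donor and 671 nm acceptor / Benchmarks: DMSO and neomycin B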
sEH act: increases human soluble epoxide hydrolase activity | actives 0.04% (n = 91,000) | purified human sEH enzymatic activity, activator screen | AID 717 | activation, % at 2 µM | P34913; in the data active = activation above about 37%
ERa SRC1 inh: ER-alpha (human) coactivator binding inhibition. P03372. TR-FRET ER-alpha LBD / SRC-1 peptide, estradiol-bound. inhibition, % at 25.6 µM. actives 1.7% (n = 86,000); in the data active = inhibition above about 50%;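 note: 0% = receptor plus peptide control and 100% = peptide only without receptor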
Target sequence (P03372 whole entry, looked up, the tested form may be a part): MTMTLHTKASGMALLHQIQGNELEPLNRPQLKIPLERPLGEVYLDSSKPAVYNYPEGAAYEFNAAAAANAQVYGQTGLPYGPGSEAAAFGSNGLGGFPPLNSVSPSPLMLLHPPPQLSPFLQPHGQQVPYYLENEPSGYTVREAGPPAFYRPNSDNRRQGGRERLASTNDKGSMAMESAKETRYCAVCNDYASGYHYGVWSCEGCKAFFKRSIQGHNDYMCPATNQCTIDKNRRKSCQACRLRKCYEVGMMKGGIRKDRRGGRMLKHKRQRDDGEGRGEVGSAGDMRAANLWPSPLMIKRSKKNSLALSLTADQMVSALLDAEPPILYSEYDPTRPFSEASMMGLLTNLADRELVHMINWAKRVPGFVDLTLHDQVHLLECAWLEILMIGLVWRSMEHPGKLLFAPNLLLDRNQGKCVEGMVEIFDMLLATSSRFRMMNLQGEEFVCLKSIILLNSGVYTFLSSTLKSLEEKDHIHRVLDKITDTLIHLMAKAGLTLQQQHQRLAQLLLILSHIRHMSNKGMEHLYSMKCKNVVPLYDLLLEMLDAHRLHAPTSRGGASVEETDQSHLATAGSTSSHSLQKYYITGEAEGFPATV
ERa coact pot: ER-alpha (human) coactivator binding potentiation; AID 639; actives 1.3% (n = 86,000); coactivator binding (% of control), % at 25.6 µM; TR-FRET ERalpha-LBD/SRC-Cy5 coactivator binding, 2 h; 100 = basal binding, no effect; P03372; in the data active = activity above about 200%;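 note: binding measured in presence of low estradiol as agonist stimulus; 0% = peptide alone without receptor and 100% = receptor with peptide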
Starred values were filed as active, the others as inactive; / = no result given; [ ] = remark or other dose.

SMILES	sEH inh	ERb SRC1 inh	Rev-RRE block	sEH act	ERa SRC1 inh	ERa coact pot
O=C(NCCC1=CCCCC1)C1CCCN(c2nc3ccccc3o2)C1 (configuration not stated)	96*	2	9	-96	-9	108
Cc1ccc(-c2nc3c(=O)n(C)c4ccccc4c3o2)cc1	-13	32	-2	15	40	181
CCOc1ccc(S(=O)(=O)N2CCN(C(=O)c3cccn3C)CC2)cc1	2	2	7	0	0	112
COCCn1c(SCC(=O)Nc2ccc(S(=O)(=O)N3CCOCC3)cc2)nc2ccccc21	21	3	8	-22	-1	131
CCOC(=O)COc1cccc2c(=O)n(CC(=O)N3CCCc4ccccc43)ccc12	6	51*[fluorescence artefact?]	7	-7	10	97
CCOC(=O)c1ccc2c(c1)n(CC)c(/C=C/Nc1ccccc1)[n+]2CC	11	/	11	-9	/	/
O=C(CN1CCN(Cc2ccccc2)C1=O)NCc1cccs1	-16	-9	5	13	-1	101
CCC1C2CN(C(C)=O)CC=C2C(C#N)=C(N)C1(C#N)C#N (configuration not stated)	-6	-9	9	4	0	96
CCOC(=O)N1CCN(c2c(NCCCOC(C)C)c(=O)c2=O)CC1	/	-13	/	/	0	213*
O=C(Nc1ccc(F)cc1F)c1cc2ncc(Br)cn2n1	-1	44	6	0	39	99
CCc1nc(SCC(=O)Nc2nccs2)c2oc3ccccc3c2n1	/	42	/	/	56*[fluorescence artefact?]	138
CCCNc1c(F)c(F)c2c(C)c3ccccc3nc2c1F	-5	/	121*[fluorescence artefact?]	6	/	/
C=CCn1c(-c2ccc(S(=O)(=O)N3CCOCC3)cc2)csc1=Nc1ccccc1	-9	-25	3	13	-7	215*
Cc1c(CNCc2cccs2)c(C(=O)O)c(C)n1Cc1ccccc1	-4	-6	-2	6	-3	229*[fluorescence artefact?]
c1cncc(-c2nn3c(Cn4nnc5ccccc54)nnc3s2)c1	15	-10	9	-16	-8	79
Cc1ccc(-c2nc3cccnc3o2)cc1NC(=O)COc1ccc(Cl)cc1C	4	32	11	-5	42	210*[fluorescence artefact?]
O=C1CC(N2CCN(c3ccc(C(=O)c4ccc(F)cc4)cc3)CC2)C(=O)N1 (configuration not stated)	/	5	0	/	-4	221*
CN(C)c1ccc(P(=O)(OCc2ccccc2)C(O)c2cccnc2)cc1 (configuration not stated)	10	5	2	-11	19	115
Nc1nnc(-c2ccco2)s1	-2	18	-1	4	6	90
O=C(N1CCOCC1)N(Cc1ccco1)CC1CCCO1 (configuration not stated)	4	/	1	-4	/	/
N#CC1=C(N)n2c(s/c(=C\c3ccco3)c2=O)=C(C#N)C1c1ccco1 (configuration not stated)	-6	67*[fluorescence artefact?]	13	2	75*[fluorescence artefact?]	36
Nn1c(SCC(=O)NC(=O)NCc2ccccc2)nnc1C1CC1	-2	81*[fluorescence artefact?]	6	2	-6	118
COc1cccc(CNS(=O)(=O)/C=C/c2ccc3c(c2)OCO3)c1	/	/	0	/	/	/
CCOc1ccc(OCC)c(NC(=O)CCCN2C(=O)c3cccnc3C2=O)c1	-21	11	7	21	3	91
CC(=O)Nc1ccc(N2CCN(C(C)=O)CC2)cc1	1	63*	4	-3	23	80
SMILES	sEH inh	ERb SRC1 inh	Rev-RRE block	sEH act	ERa SRC1 inh	ERa coact pot
CCSc1nnc(NC(=O)CSc2nc(CC)nc3c2c(=O)n(C)c(=O)n3C)s1	-14	1	9	16	-2	254*
O=C(Nc1cccnc1)c1ccc(S(=O)(=O)N2CCCCCC2)cc1	24	47	2	-26	52*[fluorescence artefact?]	21
CC(C)c1nnc(NC(=O)C2CCN(c3nc4ccccc4s3)CC2)s1	/	-6	/	/	67*[fluorescence artefact?]	107
Cc1cc(=O)oc2c(CN3CCC(C)CC3)c(O)c(Cl)cc12	3	69*[fluorescence artefact?]	20	1	67*	41
CCn1c(NCc2cccs2)nc2ccccc21	-10	-11	1	10	67*[fluorescence artefact?]	96
O=C(O)c1ccc(C(=O)c2ccc3c(c2)C(=O)N(Cc2ccco2)C3=O)cc1	0	5	-4	1	-5	94
O=C(c1ccco1)N1CCN(c2nc(C(F)(F)F)nc3c2nnn3Cc2ccccc2)CC1	-12	-4	3	14	0	112
CCc1nnc(SCc2ccc(OC(C)C)cc2)n1N	-1	-16	10	0	-5	107
Cn1c(=O)c2c(ncn2CCCNC2=CC(C)(C)CC(=O)C2)n(C)c1=O	0	52*	2	5	37	49
